Laboratory results taken from ChEMBL document CHEMBL3785009, “Oxadiazole-Based Cell Permeable Macrocyclic Transition State Inhibitors of Norovirus 3CL Protease” (J Med Chem, 2016).

Key:
[1] = Inhibition of Norovirus 3C-like protease using Edans-DFHLQGP-Dabcyl fluorogenic substrate after 30 mins as substrate by FRET assay
How it was run: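 FRET assay with the fluorogenic substrate derived from NV polyprotein cleavage sites. Compounds tested up to 100 μM. IC50 from at least two independent experiments.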

Norovirus = assay: Antiviral activity against Norovirus infected in human HG23 cells assessed as reduction in RNA levels after 48 hrs by RT-PCR; type: functional, cell-based; conditions: for EC50 / EC90: HG23, 48 h
How it was run: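 HG23 cells are Huh-7 cells carrying the NV replicon. Cells were seeded 1 day before treatment with compound (1.0–100 μM) for 48 h. Total RNA was extracted and norovirus and β-actin RNA measured by qRT-PCR. EC50/EC90 derived from % RNA reduction versus mock after β-actin normalization. At least two independent experiments; mean and standard deviation reported.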

[2] = Cytotoxicity against human HG23 cells by CytoTox96 nonradioactive cytotoxicity assay; type: functional
How it was run: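 HG23 cells (Huh-7 cells harbouring NV replicon) exposed to compound in serial dilution up to 100 µM; cytotoxicity read with a nonradioactive cytotoxicity kit; CC50 taken as concentration giving 50% cytotoxicity; at least two independent experiments.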

[3] = Antiviral activity against Murine norovirus1 infected in […] cells assessed as inhibition of virus induced cytopathic effect after 48 hrs by CytoTox96 nonradioactive cytotoxicity assay; conditions: Murine norovirus 1, 48 h

Row | SMILES | IC50 [1] | EC50 (Norovirus) | EC90 (Norovirus) | CC50 [2] | EC50 [3] | Activity (Norovirus)
1 | CC(C)C[C@@H]1NC(=O)[C@@H](NC(=O)OC(C)(C)C)CC2=NN=C(CNC(=O)CC[C@@H](C=O)NC1=O)O2 | > 100 µM | 19.4 µM | > 100 µM | > 100 µM | > 100 µM | –
2 | CC(C)C[C@@H]1NC(=O)[C@@H](NC(=O)OC(C)(C)C)CCC2=NN=C(CCNC(=O)CC[C@@H](C=O)NC1=O)O2 | 15.3 µM | 2.5 µM | 23.4 µM | > 100 µM | 9.8 µM | –
3 | CC(C)C[C@@H]1NC(=O)[C@@H](NC(=O)OC(C)(C)C)CCC2=NN=C(CNC(=O)CC[C@@H](C=O)NC1=O)O2 | 34.3 µM | 18.1 µM | 72.7 µM | > 100 µM | > 100 µM | –
4 | CC(C)(C)OC(=O)N[C@H]1CCC2=NN=C(CCCNC(=O)CC[C@@H](C=O)NC(=O)[C@H](CC3CCCCC3)NC1=O)O2 | 45.1 µM | 9.4 µM | 73.3 µM | > 100 µM | > 100 µM | –
5 | CC(C)(C)OC(=O)N[C@H]1CCC2=NN=C(CCNC(=O)CC[C@@H](C=O)NC(=O)[C@H](CC3CCCCC3)NC1=O)O2 | 14.5 µM | 5.1 µM | 38.2 µM | > 100 µM | 19.9 µM | –
6 | CC(C)(C)OC(=O)N[C@H]1CCC2=NN=C(CCCCNC(=O)CC[C@@H](C=O)NC(=O)[C@H](CC3CCCCC3)NC1=O)O2 | 18.5 µM | 6.5 µM | 18.2 µM | > 100 µM | 10.9 µM | Dose-dependent effect
7 | CC(C)(C)OC(=O)N[C@H]1CCC2=NN=C(CCCCCNC(=O)CC[C@@H](C=O)NC(=O)[C@H](CC3CCCCC3)NC1=O)O2 | 8.6 µM | 51.2 µM | > 100 µM | > 100 µM | > 100 µM | –
8 | CC(C)C[C@@H]1NC(=O)[C@@H](NC(=O)OC(C)(C)C)CCC2=NN=C(CCCNC(=O)CC[C@@H](C=O)NC1=O)O2 | 21.3 µM | 5.9 µM | 30.5 µM | > 100 µM | 11.1 µM | –
